# Bioassay records deposited in PubChem BioAssay by several laboratories.
# The list is not random: actives were taken first. Their share in the collection is about 3.1%.
# Apaf1 inhib – inhibitors of human Apaf-1 apoptosome; O14727; reconstituted apoptosome caspase-3 activity, DEVD-Rh110 fluorescence; inhibition, % at 20 µM; 0.71% of 330,000 active; active = inhibition of at least 40% at 20 µM;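 also: plate controls were DMSO wells for no effect and DEVD-CHO caspase inhibitor wells for full effect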
#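 System: reconstituted apoptosome with Apaf-1, cytochrome c, caspase-9, procaspase-3, dATP; Signal: Rh110 fluorescence intensity; Schedule: 30 min compound preincubation, 50 min activation, room temperature; Reagent: cytochrome c trigger plus (Z-DEVD)2-Rh110 caspase-3 substrate.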
# PAFAH1B3 FP inh – PAFAH1B3 (human) inhibition; 0.28% of 340,000 active; recombinant PAFAH1B3, FP-rhodamine probe, fluorescence polarization; inhibition, % at 3.39 µM;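 active = inhibition above the screen-wide average of all tested compounds plus 3 SD, cut at about 25% in these data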;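 also: 0% = enzyme with DMSO only and 100% = wells lacking PAFAH1B3 protein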
# Target sequence (Q15102 whole entry, looked up): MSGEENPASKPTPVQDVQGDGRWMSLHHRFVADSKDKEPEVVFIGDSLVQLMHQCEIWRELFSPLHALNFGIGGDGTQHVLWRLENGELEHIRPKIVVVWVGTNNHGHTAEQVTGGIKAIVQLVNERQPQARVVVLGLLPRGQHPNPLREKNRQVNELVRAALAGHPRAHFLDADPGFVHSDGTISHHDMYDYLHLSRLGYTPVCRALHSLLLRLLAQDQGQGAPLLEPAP
# pPAFAH inh – inhibitors of human plasma PAF acetylhydrolase (pPAFAH); inhibition, % at 3.39 µM; 1.5% of 330,000 active; Q13093; recombinant pPAFAH, FP-rhodamine probe fluorescence polarization;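 active = inhibition above the mean inhibition across the screen plus 3 SD, cut at about 25% in these data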;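 also: inhibitors block binding of the rhodamine activity-based probe so polarization drops; 0% = enzyme with DMSO and 100% = wells lacking pPAFAH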
# Target sequence (Q13093 whole entry, looked up): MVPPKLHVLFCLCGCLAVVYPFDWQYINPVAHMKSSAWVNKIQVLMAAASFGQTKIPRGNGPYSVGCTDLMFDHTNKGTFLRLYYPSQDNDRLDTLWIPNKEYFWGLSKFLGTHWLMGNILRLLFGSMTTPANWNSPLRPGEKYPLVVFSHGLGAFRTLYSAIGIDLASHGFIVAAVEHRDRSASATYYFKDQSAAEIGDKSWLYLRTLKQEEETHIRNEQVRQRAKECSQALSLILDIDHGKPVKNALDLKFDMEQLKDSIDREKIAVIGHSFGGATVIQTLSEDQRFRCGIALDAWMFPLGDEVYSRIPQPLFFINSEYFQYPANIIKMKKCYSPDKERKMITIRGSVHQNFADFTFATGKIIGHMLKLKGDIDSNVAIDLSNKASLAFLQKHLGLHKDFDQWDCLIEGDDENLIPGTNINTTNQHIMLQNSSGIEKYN
# PAFAH2 inh – PAFAH2 (human) inhibition; Q99487; recombinant PAFAH2, FP-rhodamine activity probe, fluorescence polarization; 0.99% of 340,000 active; inhibition, % at 3.39 µM; AID 492956;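 active = inhibition above the mean over all tested compounds plus 3 SD, cut at about 30% in these data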;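 also: inhibitors block probe labeling of enzyme so polarization drops; 0% = enzyme with DMSO and 100% = wells lacking PAFAH2 protein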
# PAFAH1B2 FP inh – blocks human PAF acetylhydrolase 1b catalytic subunit 2; P68402; recombinant PAFAH1B2, FP-rhodamine activity probe, fluorescence polarization; inhibition, % at 3.39 µM; 1.2% of 340,000 active; AID 492953;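 active = inhibition above the mean of all tested compounds plus 3 SD, cut at about 24% in these data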;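 also: 0% = enzyme with DMSO and 100% = wells lacking PAFAH1B2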
# Active calls of the source: *; nt = no result given.
SMILES,Apaf1 inhib,PAFAH1B3 FP inh,pPAFAH inh,PAFAH2 inh,PAFAH1B2 FP inh
O=C(N(c1ccccc1)c1ccccc1)N(c1ccccc1)c1ccccc1,-9.9,nt,5.2,nt,nt
CCCCC1=CC2=CC(=O)C(C)(OC(=O)c3cnc4ccccc4n3)C(=O)C2=CO1 (configuration not stated),3.0,nt,57.0*,nt,nt
Cc1ccccc1CS(=O)(=O)CCC(=O)N1CCN(c2ccc(N3CCOCC3)nn2)CC1,-15.0,0.1,27.2*,24.2,0.5
O=S(=O)(Oc1ccccc1N1CCCCC1)c1ccccc1,6.8,4.9,-5.6,7.4,30.9*
O=C(CSc1ccc(F)cc1)NC(=O)NCc1ccccc1,-10.1,4.8,5.8,8.3,28.0*
CCOc1ccccc1NC(=O)COC(=O)c1c[nH]c2ccccc12,12.5,-7.0,nt,-0.3,0.9
CC(C)OC(=O)NC(c1ccccc1)C(Cl)(Cl)Cl (configuration not stated),-0.7,1.6,3.4,12.7,24.4*
O=C(O)C(c1ccccc1)N1C(=O)/C(=C\c2ccc(-c3ccccc3Cl)o2)SC1=S (configuration not stated),21.8,1.9,62.8*,45.4*,7.9
O=C(O)c1ccc(Nc2nc3ccccc3nc2NS(=O)(=O)c2ccc(F)cc2)cc1,17.9,9.1,15.7,7.0,7.4
Cc1ccc(Nc2nnc(SC(C)C(=O)NCC3CCCO3)s2)cc1 (configuration not stated),-1.4,-1.9,3.0,-5.7,8.2
CC(C)c1ccc(NC2CCCN(C(=O)c3ccc4nccnc4c3)C2)cc1 (configuration not stated),-0.4,-0.3,4.8,0.5,3.7
CCn1c2ccccc2c2cc(NC(=O)c3ccc(=O)oc3)ccc21,4.0,nt,32.5*,nt,nt
Cn1ccsc1=NC(=O)c1cccc(OC(F)F)c1,4.0,7.5,-2.2,-0.1,4.6
COC(=O)c1ccc(C(=O)N2CCCC(Nc3ccc(C(C)C)cc3)C2)nc1 (configuration not stated),2.8,11.6,7.1,0.1,24.7*
CC1CCN(C(=S)Nc2ccc3nc4n(c(=O)c3c2)CCCCC4)CC1,6.9,6.0,6.5,-6.3,24.3*
Cc1cc(C)nc(SCC(=O)NC(=O)c2ccccc2O)n1,-0.7,5.0,-5.7,-18.1,-3.8
O=[N+]([O-])c1ccccc1S(=O)(=O)NCCSc1ccccc1,8.2,7.0,1.2,12.4,28.9*
Cc1ccc(CSCCNS(=O)(=O)c2ccc([N+](=O)[O-])cc2)cc1,15.0,-4.6,6.9,2.8,25.0*
NS(=O)(=O)c1ccc(N=Nc2ccc(O)c3ncccc23)cc1,11.0,5.6,26.8*,7.0,0.2
CCN(C(=O)CSc1nnc(-c2ccccc2)n1C)C1CCS(=O)(=O)C1 (configuration not stated),-14.5,4.6,1.0,3.3,2.5
O=[N+]([O-])c1ccccc1N/N=C/c1c[nH]c2ccccc12,1.2,12.1,25.2*,8.7,3.9
O=C(O)c1cccc(CSc2nc(-c3ccccc3)cc(C(F)(F)F)n2)c1,4.9,7.0,25.6*,-10.8,1.8
COc1ccc(NS(=O)(=O)c2cccc(C(=O)NNC(=O)CNC(=O)c3cccc(C)c3)c2)cc1,3.4,6.9,34.2*,-5.7,-0.2
Cc1ccc(-n2c(N)c(C(=O)Nc3c(C)n(C)n(-c4ccccc4)c3=O)c3nc4ccccc4nc32)cc1C,42.4*,nt,8.8,nt,nt
NCCOc1ccc(C23CC4CC(CC(C4)C2)C3)cc1,7.9,5.3,3.2,10.6,13.8
SMILES,Apaf1 inhib,PAFAH1B3 FP inh,pPAFAH inh,PAFAH2 inh,PAFAH1B2 FP inh
Nc1nc(Sc2ccc([N+](=O)[O-])c3nonc23)c2[nH]cnc2n1,nt,37.6*,nt,29.7*,11.8
CCn1nc(C(=O)NNS(=O)(=O)c2ccc(C)cc2)c2ccccc2c1=O,-6.4,0.8,3.8,0.8,-0.2
COc1ccc(O[C@H]2C=C[C@@H](c3ccccc3)O[C@@H]2CO/N=C(\C)CCN2CCc3nc(-c4ccccc4)c(-c4ccccc4)cc3C2)cc1,47.5*,nt,2.4,nt,nt
COc1ccc(Br)c(C(=O)OCC(=O)NC2CC2)c1,-10.4,7.6,4.5,2.5,7.3
CCN1CCN(CCCNC(=O)c2ccc3c(c2)NC(=O)/C(=C\c2cccc(C)c2)S3)CC1,36.3,6.8,14.2,5.5,11.5
O=C(CN1CCOCC1)N1CCOCC1,nt,8.5,nt,3.7,1.2
NC(C(=O)O)C1ON=C(Cl)C1O (configuration not stated),nt,8.1,nt,0.0,2.0
COC(=O)c1ccsc1NS(=O)(=O)c1ccccc1,0.0,5.2,28.4*,0.4,5.2
Cc1ccc(NS(=O)(=O)c2ccc(CCC(=O)O)cc2)cc1,-10.8,2.2,33.6*,10.3,12.3
COc1ccc(NC(=O)CCN2CCN(S(=O)(=O)c3ccc(Cl)cc3)CC2)cc1,4.9,-1.7,-5.6,5.7,24.8*
CC1(OC(=O)c2ccc(Cl)nc2)C(=O)C=C2C=C(c3ccc(C#N)cc3)OC=C2C1=O (configuration not stated),nt,nt,41.6*,nt,nt
CC(C)(C)c1ccc(OCC(=O)NNC(=S)NC(=O)c2ccco2)c(Br)c1,17.5,2.2,4.2,-11.1,18.2
CC1CCCC(C)N1/N=C/c1ccc([N+](=O)[O-])cc1 (configuration not stated),11.3,11.3,-1.2,-1.7,5.2
CNC(=O)COC(=O)c1cc(-c2ccco2)nc2ccccc12,4.7,6.6,24.8*,11.6,0.8
Nc1nnc(-c2cccc(F)c2)s1,-13.4,9.4,0.2,9.8,-1.4
Cc1cc(=O)n2[nH]c(SCc3c(F)cccc3Cl)nc2n1,-21.4,-1.5,-1.4,21.4,6.0
CCCc1cc(=O)oc2cc(C)cc(OCC(=O)N[C@@H](CSCc3ccccc3)C(=O)O)c12,7.3,-3.0,16.6,5.0,1.6
Cc1cccc(-n2cc(-c3ccccc3)c3c(=O)[nH]cnc32)c1,13.9,7.1,29.9*,4.3,-4.0
COc1ccc(CN2CCN(C3CCC3)CC2CCO)c(F)c1 (configuration not stated),2.7,-0.5,nt,-5.8,1.7
CC(=O)Nc1ccc(S(=O)(=O)NCCNS(=O)(=O)c2ccc(NC(C)=O)cc2)cc1,-13.8,3.7,1.1,11.0,0.4
C=C1SC(Nc2c(C)cc(C)cc2C)=NC12CCCCC2,-11.6,4.8,-3.5,7.7,4.3
